Results published in ChEMBL document CHEMBL4007393 (J Med Chem, 2017).
Converted amounts (≈) assume the structure as drawn.

Columns and labels:
[1] = Kinetic solubility of the compound in water after 30 mins by nephelometric analysis; format: physicochemical; details: read-out: Kinetic_solubility
Outline: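 DMSO stock diluted into water to 1% final DMSO and left at ambient temperature for 30 min. Solubility range read by nephelometry.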

[2] = AUC (0 to infinity) in FVB mouse at 30 mg/kg, administered through oral gavage as single dose by LC-MS analysis; format: ADME, organism-based; set-up: dose 30 mg/kg, time infinity, route oral; details: in vivo
Outline: (§1)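 Non-infected mice given one oral gavage dose of 30 mg/kg as an aqueous suspension. Terminal cardiac blood taken under isoflurane, centrifuged at 4 °C, plasma stored at -20 °C. Plasma proteins precipitated with acetonitrile (2:1 or 3:1), supernatant run by LC/MS with diazepam internal standard against a blank mouse plasma calibration curve. PK parameters calculated noncompartmentally.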

[3] = Cmax in FVB mouse at 30 mg/kg, administered through oral gavage as single dose by LC-MS analysis; format: ADME, organism-based; set-up: dose 30 mg/kg, route oral; details: in vivo; outline: as §1
[4] = Plasma concentration in FVB mouse at 30 mg/kg, administered through oral gavage as single dose measured after 48 hrs post dose by LC-MS analysis; format: ADME, organism-based; outline: as §1
[5] = system: Rattus norvegicus; assay: Drug accumulation in rat at 100 to 300 mg/kg, po administered every third day for 5 doses measured after 2 weeks relative to control; format: ADME, organism-based; details: in vivo, 336 h
Outline: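 Male rats were given oral gavage doses of 100 or 300 mg/kg every third day for five doses, alongside a vehicle group. The vehicle was the same formulation used for the mouse efficacy studies. Plasma concentrations were followed over the dosing period to assess accumulation, together with general condition, body weight, biochemistry and histopathology.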

[6] = Plasma concentration in rat at 300 mg/kg, po administered every third day for 5 doses measured after 2 weeks; format: ADME, organism-based
Outline: (§2)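 Male rats dosed by oral gavage at 100 or 300 mg/kg every third day for 5 doses, in the same vehicle as the mouse efficacy and exposure studies; vehicle controls included. Endpoints: general condition, body weight, clinical biochemistry, histopathology, mortality and plasma concentrations.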

[7] = Plasma concentration in rat at 100 mg/kg, po administered every third day for 5 doses measured after 2 weeks; format: ADME, organism-based; outline: as §2

Compound | solubility kinetic at 0.5 h [1] | AUC(0-inf) [2] | Cmax [3] | concentration at 48 h [4] | fold change (FC) [5] | concentration at 336 h [6] | concentration at 336 h [7]
CC(C)(N)CNC(=O)C[C@H]1CC[C@]2(CC1)OOC1(O2)C2CC3CC(C2)CC1C3 (stereo partly drawn) | > 100 µg/mL | 2.61 µM·h | 776 nM | < 1 nM | – | – | –
N[C@H]1CC[C@@H](Oc2ccc([C@H]3CC[C@]4(CC3)OOC3(O4)C4CC5CC(C4)CC3C5)cc2)CC1 (stereo partly drawn) | 25 to 50 µg/mL (≈ 55.1 to 110 µM) | 29.5 µM·h | 1170 nM | 145 nM | 1 to 4 | – | –
CC1(C)CC(O)(COc2ccc([C@H]3CC[C@]4(CC3)OOC3(O4)C4CC5CC(C4)CC3C5)cc2)CC(C)(C)N1 (stereo partly drawn) | > 100 µg/mL | 32.9 µM·h | 1000 nM | 122 nM | – | – | –
[O-][S+]1CCN(CCCOc2ccc([C@H]3CC[C@]4(CC3)OOC3(O4)C4CC5CC(C4)CC3C5)cc2)CC1 (stereo partly drawn) | < 1.6 µg/mL | – | – | – | – | 1000 to 2000 ng/mL | –
c1cc([C@H]2CC[C@]3(CC2)OOC2(O3)C3CC4CC(C3)CC2C4)ccc1OCCN1CCCOCC1 (stereo partly drawn) | 3.1 to 6.3 µg/mL (≈ 6.41 to 13 µM) | 16.8 µM·h | 2610 nM | 13.2 nM | – | – | –
CC(C)(O)CNCCCOc1ccc([C@H]2CC[C@]3(CC2)OOC2(O3)C3CC4CC(C3)CC2C4)cc1 (stereo partly drawn) | > 100 µg/mL | 22.8 µM·h | 1210 nM | 36 nM | – | > 1900 ng/mL | –
c1cc([C@H]2CC[C@]3(CC2)OOC2(O3)C3CC4CC(C3)CC2C4)ccc1OCCOC1CCNCC1 (stereo partly drawn) | 50 to 100 µg/mL (≈ 103 to 207 µM) | 19 µM·h | 633 nM | 97.6 nM | – | – | –
CS(=O)(=O)N1CCN(CCCOc2ccc([C@H]3CC[C@]4(CC3)OOC3(O4)C4CC5CC(C4)CC3C5)cc2)CC1 (stereo partly drawn) | < 1.6 µg/mL | – | – | – | – | – | –
NC1CCN(S(=O)(=O)c2ccc([C@H]3CC[C@]4(CC3)OOC3(O4)C4CC5CC(C4)CC3C5)cc2)CC1 (stereo partly drawn) | 12.5 to 25 µg/mL (≈ 24.9 to 49.7 µM) | – | – | – | – | – | –
O[C@H]1CC[C@H](NCCCOc2ccc([C@H]3CC[C@]4(CC3)OOC3(O4)C4CC5CC(C4)CC3C5)cc2)CC1 (stereo partly drawn) | > 100 µg/mL | 12.8 µM·h | 721 nM | 26.5 nM | – | – | –
O=C(c1ccc([C@H]2CC[C@]3(CC2)OOC2(O3)C3CC4CC(C3)CC2C4)cc1)N1CCNCC1 (stereo partly drawn) | > 100 µg/mL | – | – | – | – | – | –
c1cc([C@H]2CC[C@]3(CC2)OOC2(O3)C3CC4CC(C3)CC2C4)ccc1OC1CCNCC1 (stereo partly drawn) | > 100 µg/mL | 16.4 µM·h | 810 nM | 49.4 nM | – | – | –
c1cc([C@H]2CC[C@]3(CC2)OOC2(O3)C3CC4CC(C3)CC2C4)ccc1OCCCN1CCOCC1 (stereo partly drawn) | 1.6 to 3.1 µg/mL (≈ 3.31 to 6.41 µM) | – | – | – | – | – | –
NCCOc1ccc([C@H]2CC[C@]3(CC2)OOC2(O3)C3CC4CC(C3)CC2C4)cc1 (stereo partly drawn) | > 100 µg/mL | 3.42 µM·h | 287 nM | 4.73 nM | 1 to 4 | – | –
CC(C)(N)CCOc1ccc([C@H]2CC[C@]3(CC2)OOC2(O3)C3CC4CC(C3)CC2C4)cc1 (stereo partly drawn) | 50 to 100 µg/mL (≈ 113 to 226 µM) | 27.8 µM·h | 1050 nM | 89.2 nM | 1 to 4 | – | –
NCCCCOc1ccc([C@H]2CC[C@]3(CC2)OOC2(O3)C3CC4CC(C3)CC2C4)cc1 (stereo partly drawn) | 50 to 100 µg/mL (≈ 117 to 234 µM) | 11 µM·h | 370 nM | 23.4 nM | – | – | –
NCCCOc1ccc([C@H]2CC[C@]3(CC2)OOC2(O3)C3CC4CC(C3)CC2C4)cc1 (stereo partly drawn) | – | – | – | – | 1 to 4 | – | –
CC(C)(O)CN1CCC(Oc2ccc([C@H]3CC[C@]4(CC3)OOC3(O4)C4CC5CC(C4)CC3C5)cc2)CC1 (stereo partly drawn) | 1.6 to 3.1 µg/mL (≈ 3.13 to 6.06 µM) | 27.7 µM·h | 1810 nM | 22.7 nM | – | 1000 to 2000 ng/mL | –
CC(C)(CN)Oc1ccc([C@H]2CC[C@]3(CC2)OOC2(O3)C3CC4CC(C3)CC2C4)cc1 (stereo partly drawn) | > 100 µg/mL | 11.3 µM·h | 529 nM | 7.97 nM | – | – | –
c1cc([C@H]2CC[C@]3(CC2)OOC2(O3)C3CC4CC(C3)CC2C4)ccc1OCCN1CCCCC1 (stereo partly drawn) | 6.3 to 12.5 µg/mL (≈ 13.5 to 26.7 µM) | – | – | – | – | – | –
c1cc([C@H]2CC[C@]3(CC2)OOC2(O3)C3CC4CC(C3)CC2C4)ccc1OCCN1CC2(COC2)C1 (stereo partly drawn) | 50 to 100 µg/mL (≈ 104 to 208 µM) | – | – | – | – | – | –
c1cc([C@H]2CC[C@]3(CC2)OO[C@]2(O3)C3CC4CC(C3)CC2C4)ccc1OCCN1CCOCC1 [ARTEFENOMEL] | < 1.6 µg/mL | 38.7 µM·h | 3800 nM | 132 nM | – | 6300 ng/mL | 4600 ng/mL
c1cc([C@H]2CC[C@]3(CC2)OOC2(O3)C3CC4CC(C3)CC2C4)ccc1OCC1CCNCC1 (stereo partly drawn) | 12.5 to 25 µg/mL (≈ 27.6 to 55.1 µM) | 8.9 µM·h | 465 nM | 17.9 nM | – | – | –
c1cc([C@H]2CC[C@]3(CC2)OOC2(O3)C3CC4CC(C3)CC2C4)ccc1OCCN1CCNCC1 (stereo partly drawn) | > 100 µg/mL | 16.8 µM·h | 752 nM | 23.9 nM | – | – | –
c1cc([C@H]2CC[C@]3(CC2)OOC2(O3)C3CC4CC(C3)CC2C4)ccc1CN1CCOCC1 (stereo partly drawn) | 1.6 to 3.1 µg/mL (≈ 3.64 to 7.05 µM) | – | – | – | – | – | –
c1cc([C@H]2CC[C@]3(CC2)OOC2(O3)C3CC4CC(C3)CC2C4)ccc1OCCC1CCNCC1 (stereo partly drawn) | > 100 µg/mL | 34.1 µM·h | 1190 nM | 192 nM | – | – | –
FC1(F)C2CC3CC1CC(C2)C31OO[C@]2(CC[C@@H](c3ccc(OCCN4CCOCC4)cc3)CC2)O1 (stereo partly drawn) | 1.6 to 3.1 µg/mL (≈ 3.16 to 6.13 µM) | – | – | – | – | – | –
c1ccc([C@H]2CC[C@]3(CC2)OOC2(O3)C3CC4CC(C3)CC2C4)c(OCCN2CCOCC2)c1 (stereo partly drawn) | 3.1 to 6.3 µg/mL (≈ 6.6 to 13.4 µM) | – | – | – | – | – | –
c1cc([C@H]2CC[C@]3(CC2)OOC2(O3)C3CC4CC(C3)CC2C4)ccc1OCCN1CCC1 (stereo partly drawn) | > 100 µg/mL | – | – | – | – | – | –
